{"source": "PubChem BioAssay AID624324", "about": "(Broad Institute, 2012)", "note": "Active and inactive are the calls of the source.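 Rule for the calls: active = fitted AC50 at or under twice the sample's top valid tested dose, with viability loss; inconclusive = flat curve with 30 to 70% viability loss, or poor fit; inactive = the rest, including shifts toward viability gain.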"}
{"system": "not listed separately", "assay": "cytotoxicity in MITF-independent A375 cells – cell-based, CellTiter-Glo luminescence, dry powder, set 3, counter-screen for MITF inhibitor project, dose response (AID 624324)", "conditions": "A375 melanoma viability, CellTiter-Glo ATP luminescence, 24 h; at 35 µM (top of the series)", "outline": "(§1)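 assay system = A375 melanoma cells, MITF-independent | quantity = 3000 A375 cells seeded per well | incubation = 24 h exposure at 37 °C, 5 min detection at RT | measured by = ATP luminescence, CellTiter-Glo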"}
{"smiles": "CN1CCN(C2=C(NS(=O)(=O)c3ccc(Br)cc3)C(=O)c3ccccc3C2=O)CC1", "activity change, negative = viability loss": "1% (inactive)"}
{"smiles": "CN1CCN(C2=C(NS(=O)(=O)c3cccs3)C(=O)c3ccccc3C2=O)CC1", "activity change, negative = viability loss": "12.4% (inactive)"}
{"smiles": "C=CCNC1=C(NCC=C)C(=O)c2ccccc2C1=O", "activity change, negative = viability loss": "1.61% (inactive)"}
{"smiles": "COc1ccc(C2=C(NC(=O)c3ccc(OC)cc3-c3cccc(OC)c3)C(=O)c3ccccc3C2=O)cc1", "activity change, negative = viability loss": "4.86% (inactive)"}
{"smiles": "O=C(NC1=C(N2CCN(c3ccccc3)CC2)C(=O)c2ccccc2C1=O)c1ccccc1", "activity change, negative = viability loss": "-7.51% (inactive)"}
{"smiles": "C=CCNC1=C(NCCCN2CCOCC2)C(=O)c2ccccc2C1=O", "activity change, negative = viability loss": "1.84% (inactive)"}
{"smiles": "NC1=C(c2ccc(OC(F)(F)F)cc2)C(=O)c2ccccc2C1=O", "activity change, negative = viability loss": "-5.51% (inactive)"}
{"smiles": "NC1=C(c2ccccc2)C(=O)c2ccccc2C1=O", "activity change, negative = viability loss": "-6.89% (inactive)"}
{"smiles": "O=C1C(NS(=O)(=O)c2ccc(Br)cc2)=C(N2CCN(c3ccccc3)CC2)C(=O)c2ccccc21", "activity change, negative = viability loss": "0.602% (inactive)"}
{"system": "A375 melanoma viability, CellTiter-Glo ATP luminescence, 24 h", "assay": "cytotoxicity in MITF-independent A375 cells – cell-based, CellTiter-Glo luminescence, dry powder, set 3, counter-screen for MITF inhibitor project, dose response (AID 624324)", "conditions": "not given", "outline": "as §1"}
{"smiles": "CN1CCN(C2=C(NC(=O)c3ccc(Br)cc3)C(=O)c3ccccc3C2=O)CC1", "AC50": "15.2 µM"}
{"smiles": "O=C1C(NS(=O)(=O)c2ccc(Br)s2)=C(N2CCSCC2)C(=O)c2ccccc21", "AC50": "> 70 µM (inactive)"}
{"smiles": "COc1ccc(C2=C(N)C(=O)c3ccccc3C2=O)cc1", "AC50": "> 70 µM (inactive)"}
{"smiles": "O=C1C(NS(=O)(=O)c2ccc(Br)s2)=C(N2CCOCC2)C(=O)c2ccccc21", "AC50": "> 70 µM (inactive)"}
{"smiles": "CC(=O)N(C)C1=C(N2CCN(C)CC2)C(=O)c2ccccc2C1=O", "AC50": "15.6 µM"}
{"smiles": "C=CCNC1=C(N2CCN(C)CC2)C(=O)c2ccccc2C1=O", "AC50": "20.9 µM"}
{"smiles": "COc1ccc(C2=C(NC(=O)c3ccccc3Cl)C(=O)c3ccccc3C2=O)cc1", "AC50": "12.2 µM"}
{"smiles": "COc1ccc(C2=C(NC(=O)c3cccc(Cl)c3)C(=O)c3ccccc3C2=O)cc1", "AC50": "16.8 µM"}
{"smiles": "O=C1C(NS(=O)(=O)c2cccs2)=C(N2CCOCC2)C(=O)c2ccccc21", "AC50": "> 70 µM (inactive)"}
{"smiles": "O=C(NC1=C(N2CCSCC2)C(=O)c2ccccc2C1=O)c1ccc(Br)cc1", "AC50": "> 70 µM (inactive)"}
{"smiles": "O=C1C(NS(=O)(=O)c2ccccc2)=C(N2CCOCC2)C(=O)c2ccccc21", "AC50": "13.8 µM"}
{"smiles": "O=C(NC1=C(N2CCCCC2)C(=O)c2ccccc2C1=O)c1ccc(Br)cc1", "AC50": "> 70 µM (inactive)"}
{"smiles": "O=C(NC1=C(c2ccc(OC(F)(F)F)cc2)C(=O)c2ccccc2C1=O)c1ccco1", "AC50": "28 µM"}
{"smiles": "Cc1ccc(C(=O)NC2=C(c3ccccc3)C(=O)c3ccccc3C2=O)o1", "AC50": "16 µM"}
{"smiles": "CN1CCN(C2=C(Nc3ccccc3)C(=O)c3ccccc3C2=O)CC1", "AC50": "27.2 µM"}
{"smiles": "O=C1C(NS(=O)(=O)c2ccc(Br)cc2)=C(N2CCOCC2)C(=O)c2ccccc21", "AC50": "> 70 µM (inactive)"}
{"smiles": "COc1ccc(C2=C(NC(C)=O)C(=O)c3ccccc3C2=O)cc1", "AC50": "13.3 µM"}
{"smiles": "O=C1C(NS(=O)(=O)c2ccc(Br)cc2)=C(c2ccccc2)C(=O)c2ccccc21", "AC50": "> 70 µM (inactive)"}
{"smiles": "C=CCNC1=C(NS(=O)(=O)c2cccs2)C(=O)c2ccccc2C1=O", "AC50": "> 70 µM (inactive)"}
{"smiles": "COc1ccc(C(=O)NC2=C(c3ccc(OC(F)(F)F)cc3)C(=O)c3ccccc3C2=O)cc1", "AC50": "32.2 µM"}
{"smiles": "C=CCNC1=C(N(C)C(C)=O)C(=O)c2ccccc2C1=O", "AC50": "9.29 µM"}
{"smiles": "NC1=C(NC(=O)c2ccccc2)C(=O)c2ccccc2C1=O", "AC50": "> 70 µM (inactive)"}
{"smiles": "CC(=O)N(C)C1=C(N2CCOCC2)C(=O)c2ccccc2C1=O", "AC50": "32.9 µM"}
{"smiles": "Cc1nc2ccccc2n1/N=C/c1ccc([N+](=O)[O-])s1", "AC50": "> 70 µM (inactive)"}
{"smiles": "CC(=O)NC1=C(c2ccc(Cl)cc2)C(=O)c2ccccc2C1=O", "AC50": "10.4 µM"}
{"smiles": "COc1cccc(C2=C(NC(=O)c3ccccc3)C(=O)c3ccccc3C2=O)c1", "AC50": "16.2 µM"}
{"smiles": "CN1CCN(C2=C(NS(=O)(=O)c3ccc(Br)s3)C(=O)c3ccccc3C2=O)CC1", "AC50": "> 70 µM (inactive)"}
{"smiles": "CCN(CC)CCCCNC1=C(Nc2ccccc2)C(=O)c2ccccc2C1=O", "AC50": "> 70 µM (inactive)"}
{"smiles": "O=C1C(NS(=O)(=O)c2cccs2)=C(N2CCCCC2)C(=O)c2ccccc21", "AC50": "> 70 µM (inactive)"}
{"smiles": "O=C1C(NCCCN2CCOCC2)=C(Nc2ccccc2)C(=O)c2ccccc21", "AC50": "> 70 µM (inactive)"}
{"smiles": "C=CCNC1=C(Nc2ccccc2)C(=O)c2ccccc2C1=O", "AC50": "> 70 µM (inactive)"}
{"smiles": "O=C1C(Nc2ccccc2)=C(NS(=O)(=O)c2ccccc2[N+](=O)[O-])C(=O)c2ccccc21", "AC50": "> 70 µM (inactive)"}
{"smiles": "CCN1CCN(C2=C(NS(=O)(=O)c3cccs3)C(=O)c3ccccc3C2=O)CC1", "AC50": "> 70 µM (inactive)"}
{"smiles": "O=C(NC1=C(c2ccccc2)C(=O)c2ccccc2C1=O)c1ccco1", "AC50": "13.8 µM"}
{"smiles": "CC(=O)NC1=C(c2ccc3c(c2)oc2ccccc23)C(=O)c2ccccc2C1=O", "AC50": "24.7 µM"}
{"smiles": "O=C(NC1=C(c2ccccc2)C(=O)c2ccccc2C1=O)c1ccccc1", "AC50": "27.9 µM"}
{"smiles": "O=C1C(NS(=O)(=O)c2ccccc2)=C(N2CCCCC2)C(=O)c2ccccc21", "AC50": "> 70 µM (inactive)"}
